Among the data in ChEMBL document CHEMBL1157183, “Synthesis and discovery of a novel pyrazole derivative as an inhibitor of apoptosis through modulating integrin beta4, ROS, and p53 levels in vascular endothelial cells” (2008) are Activity and Flu intensity values, retold here.

Each structure is given as a SMILES string. Active and inactive are the calls of the source. The rule behind the calls is not given here.

Assay [1] has as its system HUVEC. As to the kind of experiment: Suppression of apoptosis in HUVEC cells at 25 uM by MTT assay. Format: functional, cell-based. Particulars: Homo sapiens. Summed up: (§1)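 Sub-confluent HUVECs, passages 10–20, were washed and cultured in M199 without serum and FGF-2. They were treated at 5, 10, 20, 25, 50 and 100 µM (DMSO vehicle at a non-toxic final level). Viability was measured by MTT at 24 and 48 h against deprived control and full-medium normal cells; n = 3.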
A general note: Formazan colour is commonly taken as a measure of viable cells.

Assay [2] concerns HUVEC. Kind of assay: Induction of apoptosis in HUVEC cells at 50 uM by MTT assay. Format: functional, cell-based. The note with it: Homo sapiens. In a few lines: as §1
Assay [3] deals with HUVEC. As to the kind of experiment: Induction of apoptosis in HUVEC cells at 100 uM by MTT assay. Format: functional, cell-based. The note with it: Homo sapiens. In a few lines: as §1
Assay [4] concerns HUVEC. As to the kind of experiment: Increase in cell viability of HUVEC cells at 25 uM. Format: functional, cell-based. Particulars: Homo sapiens. In a few lines: as §1
For assay [5], the system named is HUVEC. Kind of assay: Inhibition of nuclear DNA condensation in HUVEC cells at 25 uM after 24 hrs by acridine orange staining assay. Particulars: Homo sapiens. Format: functional, cell-based. In a few lines: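 Serum/FGF-2-deprived HUVECs were treated with 25 µM for 24 h, then stained with acridine orange for 5 min. Nuclear condensation and fragmentation were examined by laser scanning confocal microscopy.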

Assay [6] concerns HUVEC. As to the kind of experiment: Inhibition of DNA fragmentation in HUVEC cells at 25 uM after 24 hrs by TUNEL assay. Particulars: Homo sapiens. Format: functional, cell-based. In a few lines: (§2)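 TUNEL staining was done on HUVECs deprived of serum and FGF-2 (basal M199) and treated with 25 µM for 24 h. Apoptotic cells were quantified as a percentage from fluorescent micrographs, relative to deprived control and to cells in M199 with 20% FBS plus 70 ng/mL FGF-2.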

The test system of assay [7] is HUVEC. As to the kind of experiment: Reduction of serum and FGF2 deprivation-induced apoptosis in HUVEC cells at 25 uM after 24 hrs. Format: functional, Homo sapiens. Details: scale not given: the % may be the effect or the level left. Summed up: as §2
Assay [8] has as its system HUVEC. As to the kind of experiment: Decrease in integrin beta4 level in HUVEC cells at 25 uM after 12 hrs in absence of serum and FGF2. Format: functional, Homo sapiens. In a few lines:
(§3)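 HUVECs, passages 10–20, grown to sub-confluence, washed and switched to basal M199 without FBS and FGF-2; 25 µM in DMSO for 12, 24 or 48 h. Comparators were cells kept in M199 with 20% FBS plus 70 ng/mL FGF-2 and cells in basal medium alone. Immunofluorescence used rabbit anti-human integrin β4 and FITC-IgG secondary, read by laser scanning confocal microscopy as relative fluorescence intensity; n = 3.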

Assay [9] concerns HUVEC. Kind of assay: Decrease in integrin beta4 level in HUVEC cells at 25 uM after 24 hrs in absence of serum and FGF2. Format: functional, Homo sapiens. Summed up: as §3
For assay [10], the system named is HUVEC. Kind of assay: Decrease in integrin beta4 level in HUVEC cells at 25 uM after 48 hrs in absence of serum and FGF2. Format: functional, Homo sapiens. In a few lines:
as §3

In assay [11] the test system is HUVEC. Kind of assay: Decrease in serum and FGF2 deprivation-induced intracellular ROS level in HUVEC cells. The note with it: Homo sapiens. Format: functional, cell-based. In a few lines: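 Intracellular ROS measured with the DCHF probe, which oxidises to fluorescent DCF. Cells were HUVECs in basal M199 lacking serum and FGF-2, exposed to 25 µM for 12, 24 and 48 h. Fluorescence was imaged by laser scanning confocal microscopy and expressed as relative DCF intensity per cell in the scanned area; n = 3.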

For assay [12], the system named is HUVEC. As to the kind of experiment: Decrease in serum and FGF2 deprivation-induced p53 level in HUVEC cells. Format: functional, cell-based. Particulars: Homo sapiens. Summed up:
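Serum/FGF-2-deprived HUVECs (basal M199) received 25 µM for 12, 24 and 48 h. Comparators were cells in M199 with 20% FBS and 70 ng/mL FGF-2 and untreated deprived cells. p53 was detected by immunofluorescence with rabbit anti-human p53 and FITC-IgG secondary, semiquantified as relative intensity by confocal microscopy; n = 3.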

As to `CCOC(=O)c1c(-c2ccccc2Cl)nn(-c2ccccc2)c1C`, the result in [1], in assay [2], in assay [3], in [4], in assay [5] and in [6] was Active. Further, the outcome in [11] and in assay [12] was Active. Besides, the Activity in assay [7] came out at 19.16%. Moreover, the figures for the Flu intensity in [8], in assay [9] and in assay [10] were 6.307, 9.083 and 13.14, respectively.
